Experiments:
[1] = test system: A-431; assay: Antiproliferative activity against human A431 cells after 72 hrs by CCK-8 assay; format: functional, cell-based
[2] = Antiproliferative activity against human HCC827 cells after 72 hrs by CCK-8 assay; format: functional, cell-based; conditions: HCC827, 72 h
[3] = molecular target: T1, Prostaglandin G/H synthase 1 (Ovis aries, UniProt P05979); assay: Inhibition of Ovine COX-1 preincubated for 15 mins by fluorescence analysis
T1 sequence (P05979 whole entry): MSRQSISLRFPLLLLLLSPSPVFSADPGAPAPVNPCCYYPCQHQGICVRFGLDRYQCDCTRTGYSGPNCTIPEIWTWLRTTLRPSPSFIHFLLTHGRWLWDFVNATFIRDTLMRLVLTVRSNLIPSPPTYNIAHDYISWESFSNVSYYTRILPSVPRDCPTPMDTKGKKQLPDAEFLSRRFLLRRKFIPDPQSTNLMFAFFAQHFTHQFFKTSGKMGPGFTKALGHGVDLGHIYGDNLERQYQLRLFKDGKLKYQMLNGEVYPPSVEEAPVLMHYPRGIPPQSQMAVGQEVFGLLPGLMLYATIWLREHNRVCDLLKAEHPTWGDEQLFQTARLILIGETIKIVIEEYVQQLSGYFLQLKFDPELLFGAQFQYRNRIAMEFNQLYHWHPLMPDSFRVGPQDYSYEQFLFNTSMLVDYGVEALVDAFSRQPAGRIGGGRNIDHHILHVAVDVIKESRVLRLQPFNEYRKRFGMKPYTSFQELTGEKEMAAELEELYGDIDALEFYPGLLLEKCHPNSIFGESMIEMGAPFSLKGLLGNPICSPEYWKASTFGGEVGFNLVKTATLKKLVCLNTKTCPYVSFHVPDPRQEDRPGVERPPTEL

[4] = molecular target: Epidermal growth factor receptor (Homo sapiens, UniProt P00533); assay: Inhibition of EGFR (unknown origin) using tyrosine 4 as substrate by fluorescence analysis
Epidermal growth factor receptor, sequence (P00533 whole entry): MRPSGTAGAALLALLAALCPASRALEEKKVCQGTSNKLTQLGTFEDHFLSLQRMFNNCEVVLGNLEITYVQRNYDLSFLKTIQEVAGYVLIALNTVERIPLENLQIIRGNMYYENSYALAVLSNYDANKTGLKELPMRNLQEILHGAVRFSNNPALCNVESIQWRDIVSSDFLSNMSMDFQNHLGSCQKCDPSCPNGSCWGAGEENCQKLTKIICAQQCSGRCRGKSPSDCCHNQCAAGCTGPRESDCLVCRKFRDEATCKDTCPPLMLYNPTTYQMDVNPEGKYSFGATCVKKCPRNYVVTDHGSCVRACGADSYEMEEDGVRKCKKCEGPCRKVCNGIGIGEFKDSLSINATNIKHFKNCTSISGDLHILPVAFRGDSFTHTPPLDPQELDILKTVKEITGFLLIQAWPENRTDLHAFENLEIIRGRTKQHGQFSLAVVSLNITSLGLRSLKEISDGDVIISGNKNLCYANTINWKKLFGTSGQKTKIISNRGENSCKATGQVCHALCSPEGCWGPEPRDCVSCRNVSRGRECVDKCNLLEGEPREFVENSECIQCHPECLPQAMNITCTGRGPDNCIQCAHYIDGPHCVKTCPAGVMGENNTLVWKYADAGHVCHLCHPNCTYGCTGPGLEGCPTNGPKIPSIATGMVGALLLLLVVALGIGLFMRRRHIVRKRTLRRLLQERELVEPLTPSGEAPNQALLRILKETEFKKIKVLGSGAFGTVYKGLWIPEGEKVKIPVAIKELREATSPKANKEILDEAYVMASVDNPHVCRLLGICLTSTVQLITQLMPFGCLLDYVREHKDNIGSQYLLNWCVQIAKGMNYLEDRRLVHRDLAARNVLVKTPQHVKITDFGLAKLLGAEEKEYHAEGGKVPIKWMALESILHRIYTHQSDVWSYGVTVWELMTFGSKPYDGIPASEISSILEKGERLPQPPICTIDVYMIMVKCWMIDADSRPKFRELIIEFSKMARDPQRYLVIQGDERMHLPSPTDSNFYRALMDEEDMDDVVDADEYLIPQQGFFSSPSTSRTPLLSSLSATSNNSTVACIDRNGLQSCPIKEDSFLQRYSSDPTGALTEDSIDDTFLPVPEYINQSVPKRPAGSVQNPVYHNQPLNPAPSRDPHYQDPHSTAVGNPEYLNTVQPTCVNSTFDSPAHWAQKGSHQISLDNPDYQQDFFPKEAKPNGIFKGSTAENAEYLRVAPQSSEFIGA

[5] = Drug level in human HCC827 cells treated with 2-(4-(3-ethynylphenylamino)-6-(2-methoxyethoxy)quinazolin-7-yloxy)ethyl 2-(6-methoxynaphthalen-2-yl)propanoate by LC-MS/MS analysis; format: ADME, cell-based
How it was run: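 Conjugate added to culture medium (containing active serum) and incubated with HCC827 tumor cells for up to 24 h. Samples taken over time to follow hydrolysis of the conjugate and release of the parent molecules.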

[6] = Homo sapiens, A-431, 72 h, read-out: IC50

| Structure (SMILES) | IC50 [1, 6] [µM] | IC50 [3] [µM] | IC50 [4] [µM] | IC50 ([1]; a-431) | Drug metabolism [5] | IC50 [2] [µM] |
| --- | --- | --- | --- | --- | --- | --- |
| C#Cc1cccc(Nc2ncnc3cc(OCCOC)c(OCCOC(=O)c4ccccc4OC(C)=O)cc23)c1 | > 10 |  |  |  |  | 0.1 |
| C#Cc1cccc(Nc2ncnc3cc(OCCOC(=O)c4ccc(C(=O)Nc5ccc6c(c5)C(C)(C)CCC6(C)C)cc4)c(OCCOC(=O)c4ccc(C(=O)Nc5ccc6c(c5)C(C)(C)CCC6(C)C)cc4)cc23)c1 |  | > 10 | 0.88 | Not Active |  | > 10 |
| C#Cc1cccc(Nc2ncnc3cc(OCCOC(=O)C(C)c4cccc(C(=O)c5ccccc5)c4)c(OCCOC(=O)C(C)c4cccc(C(=O)c5ccccc5)c4)cc23)c1 (stereo not drawn) | > 10 |  |  |  |  | 2.1 |
| C#Cc1cccc(Nc2ncnc3cc(OCCOC(=O)C(C)c4ccc5cc(OC)ccc5c4)c(OCCOC(=O)C(C)c4ccc5cc(OC)ccc5c4)cc23)c1 (stereo not drawn) |  | > 10 | 0.39 | Not Active |  | 2.3 |
| C#Cc1cccc(Nc2ncnc3cc(OCCOC(=O)c4ccccc4OC(C)=O)c(OCCOC)cc23)c1 | 1.8 | > 10 | 0.005 |  |  | 0.1 |
| C#Cc1cccc(Nc2ncnc3cc(OCCOC(=O)Cc4c(C)n(C(=O)c5ccc(Cl)cc5)c5ccc(OC)cc45)c(OCCOC(=O)Cc4c(C)n(C(=O)c5ccc(Cl)cc5)c5ccc(OC)cc45)cc23)c1 | > 10 | 31.4 | 0.033 |  |  | 1.6 |
| C#Cc1cccc(Nc2ncnc3cc(OCCOC)c(OCCOC)cc23)c1 [ERLOTINIB] |  | > 10 |  |  |  |  |
| C#Cc1cccc(Nc2ncnc3cc(OCCOC(=O)c4ccc(C(=O)Nc5ccc6c(c5)C(C)(C)CCC6(C)C)cc4)c(OCCOC)cc23)c1 | > 10 | > 10 | 0.032 |  |  | 0.2 |
| C#Cc1cccc(Nc2ncnc3cc(OCCOC)c(OCCOC(=O)Cc4c(C)n(C(=O)c5ccc(Cl)cc5)c5ccc(OC)cc45)cc23)c1 | > 10 |  |  |  |  | 1.2 |
| C#Cc1cccc(Nc2ncnc3cc(OCCOC(=O)CC4=C(C)/C(=C\c5ccc([S+](C)[O-])cc5)c5ccc(F)cc54)c(OCCOC)cc23)c1 (stereo not drawn) | 5.4 | > 10 | 0.031 |  |  | 0.3 |
| C#Cc1cccc(Nc2ncnc3cc(OCCOC)c(OCCOC(=O)C(C)c4cccc(C(=O)c5ccccc5)c4)cc23)c1 (stereo not drawn) | 1.7 |  |  |  |  | 0.3 |
| C#Cc1cccc(Nc2ncnc3cc(OCCOC(=O)c4ccccc4OC(C)=O)c(OCCOC(=O)c4ccccc4OC(C)=O)cc23)c1 | > 10 | 39.6 | 0.034 |  |  | 0.9 |
| C#Cc1cccc(Nc2ncnc3cc(OCCOC(=O)Cc4c(C)n(C(=O)c5ccc(Cl)cc5)c5ccc(OC)cc45)c(OCCOC)cc23)c1 | > 10 | 11.3 | 0.027 |  |  | 0.9 |
| C#Cc1cccc(Nc2ncnc3cc(OCCOC)c(OCCOC(=O)CC4=C(C)/C(=C\c5ccc([S+](C)[O-])cc5)c5ccc(F)cc54)cc23)c1 (stereo not drawn) | 4.8 |  |  |  |  | 0.4 |
| C#Cc1cccc(Nc2ncnc3cc(OCCO)c(OCCOC)cc23)c1 | 1.27 | > 10 | 0.001 |  | metabolite_detected | 0.014 |
| C#Cc1cccc(Nc2ncnc3cc(OCCOC(=O)CC4=C(C)/C(=C/c5ccc([S+](C)[O-])cc5)c5ccc(F)cc54)c(OCCOC(=O)CC4=C(C)/C(=C/c5ccc([S+](C)[O-])cc5)c5ccc(F)cc54)cc23)c1 (stereo not drawn) | > 10 | > 10 | 0.027 |  |  | 3.5 |

Now from value to compound, other results behind:

| IC50 [1, 6] [µM] | IC50 [3] [µM] | IC50 [4] [µM] | IC50 ([1]; a-431) | Drug metabolism [5] | Structure (SMILES) | IC50 [2] [µM] |
| --- | --- | --- | --- | --- | --- | --- |
|  |  | > 10 |  | metabolite_detected | COc1ccc2cc(C(C)C(=O)O)ccc2c1 (racemic) |  |
|  | 16 | > 10 |  |  | CC1=C(CC(=O)O)c2cc(F)ccc2/C1=C\c1ccc([S+](C)[O-])cc1 (stereo not drawn) |  |
|  |  | > 10 |  |  | CC(=O)Oc1ccccc1C(=O)O [ASPIRIN] |  |
| 5 |  |  |  |  | C#Cc1cccc(Nc2ncnc3cc(OCCOC)c(OCCOC(=O)C(C)c4ccc5cc(OC)ccc5c4)cc23)c1 (stereo not drawn) | 0.5 |
|  | > 10 | > 10 | Not Active |  | C#Cc1cccc(Nc2ncnc3cc(OCCOC(=O)C(C)c4ccc(CC(C)C)cc4)c(OCCOC(=O)C(C)c4ccc(CC(C)C)cc4)cc23)c1 (stereo not drawn) | 16.5 |
|  | 0.067 | > 10 |  |  | CC(C(=O)O)c1cccc(C(=O)c2ccccc2)c1 (stereo not drawn) [KETOPROFEN] |  |
| > 10 |  |  |  |  | C#Cc1cccc(Nc2ncnc3cc(OCCOC)c(OCCOC(=O)C(C)c4ccc(CC(C)C)cc4)cc23)c1 (stereo not drawn) | > 10 |
|  |  | > 10 |  |  | CC(C)Cc1ccc(C(C)C(=O)O)cc1 (stereo not drawn) [IBUPROFEN] |  |
|  |  | > 10 |  |  | COc1ccc2c(c1)c(CC(=O)O)c(C)n2C(=O)c1ccc(Cl)cc1 [INDOMETHACIN] |  |
| 2.2 | 44.7 | 0.009 |  |  | C#Cc1cccc(Nc2ncnc3cc(OCCOC(=O)C(C)c4ccc(CC(C)C)cc4)c(OCCOC)cc23)c1 (stereo not drawn) | 0.4 |
